Data reported in ChEMBL document CHEMBL3414473.
Activity calls are given as the source filed them. No cut-off for these calls is given here.

What was measured:
[1] = tested on: PC-3; assay: In vivo antitumor efficacy in human PC3 cells xenografted athymic nude mouse assessed as decrease in phosphorylation of Akt at Thr308 in tumor at 50 mg/kg, ip for 21 days relative to vehicle treated control; assay type: functional, organism-based; parameters: dose 50 mg/kg
Outline: (§1)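 Athymic nude mice given PC-3 cells sc (1 × 10⁶ per mouse); at about 50 mm³, randomized (n = 7) and dosed once daily for 21 days either ip at 50 mg/kg (vehicle saline/PEG400/DMSO/Tween 80, 65:20:10:5) or by oral gavage at 100 mg/kg (vehicle 0.5% methylcellulose/0.1% Tween 80 in water). Tumor volume measured weekly by calipers (width² × length × 0.52); phospho-proteins checked by Western blotting of tumor lysates.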

[2] = tested on: PC-3; assay: In vivo antitumor efficacy in human PC3 cells xenografted athymic nude mouse assessed as decrease in phosphorylation of IKK in tumor at 100 mg/kg, po for 21 days relative to vehicle treated control; assay type: functional, organism-based; parameters: dose 100 mg/kg; outline: as §1
[3] = molecular target: T1, 3-phosphoinositide-dependent protein kinase 1 (Homo sapiens, UniProt O15530); assay: Binding affinity to GST-tagged PH domain of PDK1 (unknown origin) by surface Plasmon resonance spectroscopy
T1 sequence (O15530 whole entry): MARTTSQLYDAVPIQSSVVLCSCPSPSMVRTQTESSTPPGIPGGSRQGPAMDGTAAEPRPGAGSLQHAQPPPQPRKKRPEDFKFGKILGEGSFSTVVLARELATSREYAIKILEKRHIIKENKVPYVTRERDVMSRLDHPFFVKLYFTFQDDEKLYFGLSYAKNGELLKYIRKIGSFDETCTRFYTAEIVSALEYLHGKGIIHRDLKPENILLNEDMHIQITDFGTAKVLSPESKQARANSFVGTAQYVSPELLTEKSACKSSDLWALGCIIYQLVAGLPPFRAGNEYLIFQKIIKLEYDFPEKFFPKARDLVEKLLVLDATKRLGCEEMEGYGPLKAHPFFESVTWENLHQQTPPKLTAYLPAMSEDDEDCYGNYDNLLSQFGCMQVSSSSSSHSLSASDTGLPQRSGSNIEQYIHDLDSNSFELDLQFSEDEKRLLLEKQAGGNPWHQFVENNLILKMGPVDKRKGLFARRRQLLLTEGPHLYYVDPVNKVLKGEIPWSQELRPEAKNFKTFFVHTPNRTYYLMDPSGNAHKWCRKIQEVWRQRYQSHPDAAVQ
Outline: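 SPR: GST-tagged PH domain fusion protein immobilized on CM5 chip by amine coupling to about 17000 RU. Analyte injected at 1–20 µM at 30 µL/min; DMSO in samples and running buffer ≤1% (v/v). Kd obtained from sensorgram fitting.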

[4] = tested on: PC-3; assay: In vivo antitumor efficacy in human PC3 cells xenografted athymic nude mouse assessed as decrease in phosphorylation of MDM2 in tumor at 50 mg/kg, ip for 21 days relative to vehicle treated control; assay type: functional, organism-based; parameters: dose 50 mg/kg; outline: as §1
[5] = molecular target: T2, PH domain leucine-rich repeat-containing protein phosphatase 1 (Homo sapiens, UniProt O60346); assay: Inhibition of PHLPP1-mediated reduction in phosphorylation of IKK in human LNCAP cells after 24 hrs by Western blot analysis; assay type: cell-based
Outline: (§2)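 LNCaP or PC-3 cells treated at various concentrations for 24 h in serum-free medium. Lysed in SDS buffer (50 mM Tris pH 8, 10 mM EDTA, 1% SDS, protease inhibitors); equal protein run on SDS-PAGE and transferred to nitrocellulose. Primary antibodies 1:1000 overnight at 4 °C, HRP secondary 1:2000; detected by ECL.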

[6] = tested on: LNCaP; assay: Induction of Akt localization to human LNCAP cell membrane after 24 hrs by immunofluorescence staining analysis; assay type: functional, cell-based
Outline: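 LNCaP cells on poly-L-lysine-coated surfaces, treated in serum-free medium for 24 h. Fixed in 4% formaldehyde, permeabilized with 0.1% Triton X-100, blocked in 1% FBS, primary antibody (1:300) overnight, then Alexa Fluor secondary 2 h; DAPI nuclei; confocal imaging with cross-sectional fluorescence intensity analysis.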

[7] = tested on: PC-3; assay: In vivo antitumor efficacy in human PC3 cells xenografted athymic nude mouse assessed as decrease in phosphorylation of Akt at Ser473 in tumor at 100 mg/kg, po for 21 days relative to vehicle treated control; assay type: functional, organism-based; parameters: dose 100 mg/kg; outline: as §1
[8] = tested on: PC-3; assay: In vivo antitumor efficacy in human PC3 cells xenografted athymic nude mouse assessed as decrease in phosphorylation of MDM2 in tumor at 100 mg/kg, po for 21 days relative to vehicle treated control; assay type: functional, organism-based; parameters: dose 100 mg/kg; outline: as §1
[9] = molecular target: T2, PH domain leucine-rich repeat-containing protein phosphatase 1; assay: Inhibition of PHLPP1-mediated reduction in phosphorylation of Akt at Thr308 in human LNCAP cells after 24 hrs by Western blot analysis; assay type: cell-based; outline: as §2

T2 sequence (O60346 whole entry, the tested form may be a part): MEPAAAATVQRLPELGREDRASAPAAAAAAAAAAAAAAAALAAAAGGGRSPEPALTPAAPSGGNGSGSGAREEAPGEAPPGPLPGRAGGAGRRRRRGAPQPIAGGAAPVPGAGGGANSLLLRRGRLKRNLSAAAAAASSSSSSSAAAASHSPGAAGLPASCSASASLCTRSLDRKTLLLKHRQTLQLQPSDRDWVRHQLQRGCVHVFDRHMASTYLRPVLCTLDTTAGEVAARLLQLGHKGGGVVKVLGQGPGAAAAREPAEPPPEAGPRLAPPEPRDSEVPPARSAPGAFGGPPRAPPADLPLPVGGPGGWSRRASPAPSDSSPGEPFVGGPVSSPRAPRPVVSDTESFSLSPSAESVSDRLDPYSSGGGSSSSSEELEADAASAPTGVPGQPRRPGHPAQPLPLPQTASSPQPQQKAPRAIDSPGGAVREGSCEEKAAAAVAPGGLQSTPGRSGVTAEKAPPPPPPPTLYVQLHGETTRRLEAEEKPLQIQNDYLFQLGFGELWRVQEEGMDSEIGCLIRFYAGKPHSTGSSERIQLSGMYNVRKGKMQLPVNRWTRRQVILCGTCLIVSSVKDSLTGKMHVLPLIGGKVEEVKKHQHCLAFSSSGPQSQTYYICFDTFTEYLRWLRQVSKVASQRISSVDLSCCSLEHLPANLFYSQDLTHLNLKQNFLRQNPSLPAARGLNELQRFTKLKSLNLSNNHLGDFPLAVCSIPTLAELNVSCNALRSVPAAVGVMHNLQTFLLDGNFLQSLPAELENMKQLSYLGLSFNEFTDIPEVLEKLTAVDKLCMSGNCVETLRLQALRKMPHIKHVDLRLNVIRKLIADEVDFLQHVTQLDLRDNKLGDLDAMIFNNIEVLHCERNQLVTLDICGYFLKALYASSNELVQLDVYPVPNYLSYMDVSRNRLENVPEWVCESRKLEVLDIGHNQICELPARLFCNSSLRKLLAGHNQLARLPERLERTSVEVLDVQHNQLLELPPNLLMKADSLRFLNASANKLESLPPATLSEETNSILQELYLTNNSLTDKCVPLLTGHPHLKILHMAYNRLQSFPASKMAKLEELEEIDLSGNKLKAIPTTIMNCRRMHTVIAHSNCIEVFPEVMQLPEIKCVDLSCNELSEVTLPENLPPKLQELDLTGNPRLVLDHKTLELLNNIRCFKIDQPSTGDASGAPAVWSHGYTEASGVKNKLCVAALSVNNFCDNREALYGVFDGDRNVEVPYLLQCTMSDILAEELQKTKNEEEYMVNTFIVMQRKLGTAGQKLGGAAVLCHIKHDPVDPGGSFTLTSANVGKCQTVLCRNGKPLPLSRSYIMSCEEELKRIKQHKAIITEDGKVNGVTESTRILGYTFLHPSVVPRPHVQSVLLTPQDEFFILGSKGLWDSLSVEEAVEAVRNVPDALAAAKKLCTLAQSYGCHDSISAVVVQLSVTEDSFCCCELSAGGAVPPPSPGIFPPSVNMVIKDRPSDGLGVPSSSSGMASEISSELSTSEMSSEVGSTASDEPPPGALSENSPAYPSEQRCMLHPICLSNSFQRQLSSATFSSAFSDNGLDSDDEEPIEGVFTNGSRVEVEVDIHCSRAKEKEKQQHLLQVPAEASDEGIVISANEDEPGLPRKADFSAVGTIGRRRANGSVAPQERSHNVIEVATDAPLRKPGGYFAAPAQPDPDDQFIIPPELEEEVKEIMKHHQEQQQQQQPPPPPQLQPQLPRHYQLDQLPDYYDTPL

- Kd [3]: 19.5 µM
- inhibition [5]: Dose-dependent effect
- inhibition [9]: inactive
Structure (SMILES): Cc1c(S(N)(=O)=O)cc2c(c1C)OC(C)(CCCC(C)C)CC2 (centres undefined)
- inhibition [1]: inactive
- Activity [2]: Active
- inhibition [4]: Active
- Activity [6]: Dose-dependent effect
- Activity [7]: Active
- Activity [8]: Active
